The source of these data is ChEMBL document CHEMBL1129262, “Peptidyl anthraquinones as potential antineoplastic drugs: synthesis, DNA binding, redox cycling, and biological activity” (J Med Chem, 1996).

Series [1] in a line: Exclusion parameter (base pairs). It is filed as ADME. A digest of the protocol:
(§1)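 DNA titrations were run at constant anthraquinone concentration while the DNA/drug ratio was varied, at 25 °C in 10 mM Tris pH 7.0 with 1 mM EDTA and NaCl added to set ionic strength. Binding was followed by fluorescence quenching, or by absorbance at 500–750 nm for non-fluorescent drugs. McGhee–von Hippel analysis gave the intrinsic constant K and the exclusion parameter n.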

The test system of the next series is Nucleic Acid. In words: Intrinsic Binding constant of compound to DNA at pH 7 and 25 Centigrade. The class given is functional. The conditions noted are these: Bos taurus. A digest of the protocol:
as §1

A further series deals with HL-60. Description: Effective concentration against cell growth of HL60 cell line by 50%. It is filed as functional. Particulars: Homo sapiens, HL-60, read-out: ED50. An outline of the steps: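 HL60 cells grown in RPMI-1640 with 10% fetal calf serum. Exponentially growing cells were exposed to drug for 1 h at 37 °C. Survival was read either by MTT, after washing and 96 h culture in drug-free medium, or by cell counting after 72 h culture. Value is the drug concentration inhibiting cell growth by 50%.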

The test system of the next series is HeLa. In words: Effective concentration against cell growth of HeLa cell line by 50%. The class given is functional. The conditions noted are these: Homo sapiens, read-out: ED50. A digest of the protocol: (§2)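 HeLa and L1210 cells grown in Dulbecco's modified Eagle's medium with 5% fetal calf serum, antibiotics and L-glutamine. Exponentially growing cells were exposed to drug for 1 h at 37 °C. Growth was scored by MTT, after washing and 96 h drug-free culture, or by cell counting after 72 h. Value is the concentration giving 50% growth inhibition.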

The subject of another series is L1210. In words: Effective concentration against cell growth of L1210 cell line by 50%. The class given is functional. Particulars: Mus musculus, L1210, read-out: ED50. An outline of the steps:
as §2

The nature of series [2]: Exclusion parameter (base pairs. It is filed as ADME. A digest of the protocol:
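Fluorometric titration at 25 °C in 10 mM Tris pH 7.0, 1 mM EDTA, NaCl set to the chosen ionic strength. DNA/drug ratio varied at constant drug concentration by mixing drug-alone and drug-plus-DNA solutions. Nonfluorescent drugs followed spectrophotometrically at 500–750 nm. Data fitted by McGhee–von Hippel to give K and the exclusion parameter n.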

For `NCCCC[C@H](N)C(=O)NCC(=O)Nc1ccc(NC(=O)CNC(=O)[C@@H](N)CCCCN)c2c1C(=O)c1ccccc1C2=O`, in series [1], the Exclusion parameter is listed as 2.3. In the series with Nucleic Acid, this molecule yielded a K x10e-5 of 17.5 M⁻¹. In addition, the EC50 in the series on HL-60 and in the series with HeLa was > 100000 nM throughout.
In series [1], `NCC(=O)Nc1ccc(N)c2c1C(=O)c1ccccc1C2=O` registered an Exclusion parameter of 2.1. Further, the K x10e-5 in the series on Nucleic Acid came out at 3.6 M⁻¹. In addition, the EC50 is 2000 nM with HL-60, 2700 nM with HeLa and 310 nM with L1210.
Consider `N[C@@H](Cc1c[nH]c2ccccc12)C(=O)NCC(=O)Nc1ccc(NC(=O)CNC(=O)[C@@H](N)Cc2c[nH]c3ccccc23)c2c1C(=O)c1ccccc1C2=O`, for which the EC50 in the series with HL-60 came out at 30000 nM.
With `O=C1c2ccccc2C(=O)c2c(NCCNCCO)ccc(NCCNCCO)c21` [AMETANTRONE], the Exclusion parameter in series [2] is recorded as 2.7. In addition, the K x10e-5 with Nucleic Acid amounted to 3.4 M⁻¹. Also, the EC50 in the series on HL-60 turned out to be 880 nM; in the series on HeLa, 3100 nM; with L1210, 100 nM.
Consider `NC(Cc1c[nH]c2ccccc12)C(=O)NCC(=O)Nc1ccc(NC(=O)CNC(=O)C(N)Cc2c[nH]c3ccccc23)c2c1C(=O)c1ccccc1C2=O` (configuration not stated), for which the EC50 with HL-60 amounted to 28000 nM.
In series [1], `NCC(=O)NCC(=O)Nc1ccc(NC(=O)CNC(=O)CN)c2c1C(=O)c1ccccc1C2=O` registered an Exclusion parameter of 2.5. The K x10e-5 in the series with Nucleic Acid came out at 2.4 M⁻¹. In addition, the EC50 with HL-60 turned out to be 2300 nM; in the series with HeLa, 2400 nM; with L1210, 800 nM.
The corresponding values for `NCC(=O)Nc1ccc(NC(=O)CN)c2c1C(=O)c1ccccc1C2=O` are 2.3, 2.2 M⁻¹, 1900 nM, 1600 nM and 900 nM.
As to `NCC(=O)NCC(=O)NCC(=O)Nc1ccc(NC(=O)CNC(=O)CNC(=O)CN)c2c1C(=O)c1ccccc1C2=O`, the Exclusion parameter in series [1] was found to be 2.4. Further, in the series on Nucleic Acid, the K x10e-5 was found to be 2.4 M⁻¹.
`NCC(=O)NCC(=O)Nc1ccc(N)c2c1C(=O)c1ccccc1C2=O` registered an Exclusion parameter in series [1] of 2.2. Moreover, the K x10e-5 in the series on Nucleic Acid turned out to be 1.7 M⁻¹. Also, the EC50 in the series on HL-60 was found to be 2000 nM; with HeLa, 2700 nM; in the series with L1210, 240 nM.
`NCCCCC(N)C(=O)NCC(=O)Nc1ccc(NC(=O)CNC(=O)C(N)CCCCN)c2c1C(=O)c1ccccc1C2=O` (configuration not stated) had an Exclusion parameter in series [1] of 2.4. In the series with Nucleic Acid, the K x10e-5 is 33 M⁻¹. Also, the EC50 with HL-60 and in the series on HeLa was > 100000 nM throughout.
